Measurements pooled from the literature.
Protocols differ between the studies behind these lines.
Sample: Caco-2

O=C(NCc1nc(-c2ccc(C(F)(F)F)cc2)cs1)[C@H]1CCCN(C(=O)CO[C@H]2CCCNC2)C1
efflux ratio: 160

O=C(Nc1ccc(OC(F)(F)F)cc1)N[C@H]1CC[C@H](Oc2ccc(C(=O)O)cc2)CC1
efflux ratio: 0.98

O=C(NCc1nc(-c2ccc(C(F)(F)F)cc2)cs1)[C@H]1CCCN(C(=O)COCCN2CCCCC2)C1
efflux ratio: 27

O=c1cc(-c2ccc(O)cc2)oc2c([C@@H]3O[C@H](CO)[C@@H](O)[C@H](O)[C@H]3O)c(O)cc(O)c12
efflux ratio (50 µg/mL): 1.11

N#Cc1ccc(C[C@H](Nc2c(Nc3ccc(Br)cc3)c(=O)c2=O)C(=O)N2CCc3ccccc32)cc1
efflux ratio (100 µM, 2 h): > 20

N[C@@H](COCC(=O)N1CCC[C@H](C(=O)NCc2nc(-c3ccc(C(F)(F)F)cc3)cs2)C1)c1ccccc1
efflux ratio: 11

O=C1CCC(N2Cc3cc(C4CCN(Cc5ccccc5)CC4)ccc3C2=O)C(=O)N1 (centres unmarked)
efflux ratio (10 µM, 2 h): 1.9

N#Cc1ccc(C[C@H](Nc2nnc(-c3ccc(F)cc3)o2)C(=O)N2CCc3ccccc32)cc1
efflux ratio (100 µM, 2 h): 3.8

Cc1ncc(Cl)cc1NCc1ccc(C(=O)N[C@@H](CC2CCCC2)C(=O)NC2CC2)s1
efflux ratio (5 µM, 2 h, pH 7.4): 41

CC[C@]1(O)C[C@@H]2CN(CCc3c([nH]c4ccccc34)[C@@](C(=O)OC)(c3cc4c(cc3OC)N(C)[C@H]3[C@@](O)(C(=O)OC)[C@H](OC(C)=O)[C@]5(CC)C=CCN6CC[C@]43[C@@H]65)C2)C1
efflux ratio (10 µM, 2 h): 13.5

O=C(NCc1nc(-c2ccc(C(F)(F)F)cc2)cs1)[C@H]1CCCN(C(=O)COCCN2CCCC2)C1
efflux ratio: 46

Cc1cc(C)c(CNC(=O)c2cc(Cl)c3c(c2C)O[C@@](C)([C@H]2CC[C@H](N(C)C)CC2)O3)c(=O)[nH]1
efflux ratio (1 µM): 52.4

O=c1c(O[C@@H]2O[C@H](CO)[C@H](O)[C@H](O)[C@H]2O)c(-c2ccc(O)c(O)c2)oc2cc(O)cc(O)c12
efflux ratio (50 µg/mL): 1.26

CCCCCCOC(=O)NC(=N)c1ccc(NCc2nc3cc(C(=O)N(CCC(=O)OCC)c4ccccn4)ccc3n2C)cc1
efflux ratio (5 µM, 2 h): 510
